# Data reported in ChEMBL document CHEMBL6092224, “The Discovery and Preclinical Profile of ALG-000184, a Prodrug of the Potent Hepatitis B Virus Capsid Assembly Modulator ALG-001075” (J Med Chem, 2024).
# Active and inactive are the calls of the source. The calls are words filed in the database; no cut-off is given here.
# Columns and labels:
# [1] = system: Hepatitis B virus; assay: Antiviral activity against HBV infected in human primary hepatocyte cells assessed as decrease in HBV DNA production pre-infected cells with virus followed by compound treatment for 3 days and subsequent replacement of medium with compound measured after 4 days by qPCR analysis; type: functional, organism-based
# Summary of the method: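 Primary human hepatocytes, 80,000/well, infected at MOI 100 in medium with 4% PEG, 2% DMSO, 10% FBS for 24 h, then washed. Compound from 2000 nM in 1/5 dilutions added on day 5 and refreshed on day 8. Medium collected on day 12; extracellular HBV DNA extracted and quantified by qPCR. n = 5 independent experiments.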
# [2] = Efflux ratio of apparent permeability in human Caco-2 cells at 1 uM incubated for 1 hr; type: ADME, cell-based
# Summary of the method: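 Bidirectional transport across Caco-2 cells in HBSS, pH 7.4, 0.1% final DMSO. Compound was tested at 1 or 2 μM for 1 h at 37 °C, 5% CO2. Apical and basal samples gave apparent permeability A→B and B→A, and the efflux ratio.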
# [3] = Plasma protein binding in mouse at 1 uM incubated for 4 to 24 hrs by equilibrium dialysis method; type: ADME, cell-free; conditions: time 4-24 hrs, read-out: PPB (converted)
# Summary of the method: (§1)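 Rapid equilibrium dialysis in mouse, rat, dog, monkey or human plasma for 4 or 24 h; test concentrations 1, […].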
# [4] = Plasma protein binding in rat at 1 uM incubated for 4 to 24 hrs by equilibrium dialysis method; type: ADME, cell-free; conditions: time 4-24 hrs, read-out: PPB (converted); summary of the method: as §1
# [5] = Ratio of drug concentration in blood to plasma in human at 5 uM incubated for 60 mins; type: ADME, cell-free
# Summary of the method: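 Compound at 5 μM in whole blood of each species, 37 ± 1 °C for 60 min; blood-to-plasma ratio and red blood cell partitioning determined.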
# [6] = AUC (infinity) in C57BL/6J mouse at 1 mg/kg, iv by LC-MS/MS analysis; type: ADME, organism-based; conditions: in vivo
# Summary of the method: (§2)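 Single dose to fasted male C57BL6 mice, Sprague-Dawley rats, beagle dogs and cynomolgus monkeys, either IV at 1 mg/kg or PO as a solution at 5 mg/kg, in 80% PEG 400 in water. Plasma concentrations were measured by LC-MS/MS. PK parameters come from noncompartmental analysis using nominal doses and nominal sampling times.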
# [7] = Oral bioavailability in C57BL/6J mouse at 5 mg/kg by LC-MS/MS analysis; type: ADME, organism-based; conditions: in vivo
# Summary of the method: (§3)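 Fasted male C57BL6 mice, Sprague–Dawley rats, beagle dogs, cynomolgus monkeys; single IV dose 1 mg/kg or PO solution 5 mg/kg in 80% PEG 400 in water; plasma concentrations measured, noncompartmental analysis with nominal doses and times; F from PO vs IV AUC.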
# [8] = Half life in Sprague-Dawley rat at 5 mg/kg, po by LC-MS/MS analysis; type: ADME, organism-based; conditions: in vivo; summary of the method: as §2
# [9] = Volume of distribution at steady state in Beagle dog at 1 mg/kg, iv by LC-MS/MS analysis; type: ADME, organism-based, Canis lupus familiaris; conditions: in vivo, read-out: Vdss
# Summary of the method: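 Fasted males (C57BL6 mice, Sprague−Dawley rats, beagle dogs, cynomolgus monkeys) given a single IV dose of 1 mg/kg in 80% PEG 400 in water. Plasma concentrations measured by LC-MS/MS. Vss derived by noncompartmental analysis using nominal dose and nominal sampling times.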
# [10] = AUC (infinity) in Beagle dog at 1 mg/kg, iv by LC-MS/MS analysis; type: ADME, organism-based, Canis lupus familiaris; conditions: in vivo; summary of the method: as §2
# [11] = Cmax in Beagle dog at 5 mg/kg, po by LC-MS/MS analysis; type: ADME, organism-based, Canis lupus familiaris; conditions: in vivo; summary of the method: as §2
# [12] = AUC (infinity) in Beagle dog at 5 mg/kg, po by LC-MS/MS analysis; type: ADME, organism-based, Canis lupus familiaris; conditions: in vivo; summary of the method: as §2
# [13] = Half life in Beagle dog at 5 mg/kg, po by LC-MS/MS analysis; type: ADME, organism-based, Canis lupus familiaris; conditions: in vivo; summary of the method: as §2
# [14] = Oral bioavailability in Cynomolgous monkey at 5 mg/kg by LC-MS/MS analysis; type: ADME, organism-based, Macaca fascicularis; conditions: cynomolgus monkey, in vivo; summary of the method: as §3
# [15] = system: Mus musculus; assay: Effect on HBsAg level in C57BL/6 mouse infected with AAV-Hepatitis B virus at 15 mg/kg, po bid for 56 days followed by induction of compound washout period for 14 days; type: functional, organism-based; conditions: time 70.0 day
# [16] = target: Nuclear receptor subfamily 1 group I member 2 (Homo sapiens, UniProt O75469); assay: Induction of PXR (unknown origin)
# Chain of Nuclear receptor subfamily 1 group I member 2 (O75469 whole entry): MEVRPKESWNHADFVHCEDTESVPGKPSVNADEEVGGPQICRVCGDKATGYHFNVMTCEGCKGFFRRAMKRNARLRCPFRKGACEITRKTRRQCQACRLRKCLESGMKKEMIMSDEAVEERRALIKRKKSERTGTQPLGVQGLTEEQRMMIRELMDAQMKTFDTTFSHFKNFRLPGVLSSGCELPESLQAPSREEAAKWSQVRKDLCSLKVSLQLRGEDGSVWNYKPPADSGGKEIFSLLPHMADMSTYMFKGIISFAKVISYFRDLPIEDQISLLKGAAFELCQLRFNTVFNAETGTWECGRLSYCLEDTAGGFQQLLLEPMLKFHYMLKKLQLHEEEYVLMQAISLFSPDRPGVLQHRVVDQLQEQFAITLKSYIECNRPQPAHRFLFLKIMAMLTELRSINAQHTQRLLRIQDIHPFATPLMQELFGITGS
# [17] = target: Cytochrome P450 3A4 (Homo sapiens, UniProt P08684); assay: Induction of CYP3A4 (unknown origin) in human hepatocytes upto 30 uM; type: ADME, cell-based, Hepatocyte
# Chain of Cytochrome P450 3A4 (P08684 whole entry): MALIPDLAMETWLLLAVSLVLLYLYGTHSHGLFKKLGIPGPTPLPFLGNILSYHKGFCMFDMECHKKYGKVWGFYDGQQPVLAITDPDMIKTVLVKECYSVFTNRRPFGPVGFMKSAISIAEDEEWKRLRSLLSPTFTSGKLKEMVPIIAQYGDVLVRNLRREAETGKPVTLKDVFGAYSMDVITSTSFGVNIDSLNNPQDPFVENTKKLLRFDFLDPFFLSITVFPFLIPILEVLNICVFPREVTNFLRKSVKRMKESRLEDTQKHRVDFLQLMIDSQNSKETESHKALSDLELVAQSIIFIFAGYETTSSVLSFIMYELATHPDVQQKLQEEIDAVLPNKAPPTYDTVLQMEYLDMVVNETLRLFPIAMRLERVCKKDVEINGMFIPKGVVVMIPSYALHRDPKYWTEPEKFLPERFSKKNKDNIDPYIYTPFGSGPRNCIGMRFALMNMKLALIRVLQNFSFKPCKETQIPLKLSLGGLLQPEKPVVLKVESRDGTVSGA
# [18] = system: MDCKII-MDR1; assay: Substrate activity at p-gp in MDCKII-MDR1 cells incubated for 150 mins; type: cell-based; conditions: Canis lupus familiaris
# Summary of the method: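 P-gp substrate test in MDR1-MDCK II and parental MDCK II cells, with or without the P-gp inhibitor GF120918, 150 min incubation. Parent compound run at 2 μM; prodrug at 2, 10 and 100 μM.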
# [19] = target: Multidrug and toxin extrusion protein 1 (Homo sapiens, UniProt Q96FL8); assay: Inhibition of MATE1 (unknown origin) transfected in HEK293 cells; type: cell-based
# Chain of Multidrug and toxin extrusion protein 1 (Q96FL8 whole entry): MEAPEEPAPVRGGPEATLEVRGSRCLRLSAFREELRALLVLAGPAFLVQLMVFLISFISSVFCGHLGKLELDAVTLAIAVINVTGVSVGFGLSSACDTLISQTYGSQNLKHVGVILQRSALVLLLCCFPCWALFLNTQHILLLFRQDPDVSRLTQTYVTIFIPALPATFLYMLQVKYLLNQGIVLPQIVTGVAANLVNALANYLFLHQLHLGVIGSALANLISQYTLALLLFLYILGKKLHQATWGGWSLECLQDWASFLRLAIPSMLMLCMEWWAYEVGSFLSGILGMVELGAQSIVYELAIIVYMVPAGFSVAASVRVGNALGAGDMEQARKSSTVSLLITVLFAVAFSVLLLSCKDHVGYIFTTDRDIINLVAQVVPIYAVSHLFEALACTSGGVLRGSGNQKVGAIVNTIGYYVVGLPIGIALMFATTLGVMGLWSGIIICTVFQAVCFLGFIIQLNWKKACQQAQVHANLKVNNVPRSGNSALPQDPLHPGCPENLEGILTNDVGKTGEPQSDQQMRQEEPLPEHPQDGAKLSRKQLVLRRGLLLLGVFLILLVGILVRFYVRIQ
# Summary of the method: (§4)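 HEK-293 cells transfected with the uptake transporter; uptake of known probe substrates measured with test compound at eight concentrations (0.0229–50.0 μM or 0.0457–100 μM); inhibition at each concentration used to calculate IC50.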
# [20] = target: Solute carrier family 22 member 1 (Homo sapiens, UniProt O15245); assay: Inhibition of OCT1 (unknown origin) transfected in HEK293 cells; type: cell-based; summary of the method: as §4
# Chain of Solute carrier family 22 member 1 (O15245 whole entry): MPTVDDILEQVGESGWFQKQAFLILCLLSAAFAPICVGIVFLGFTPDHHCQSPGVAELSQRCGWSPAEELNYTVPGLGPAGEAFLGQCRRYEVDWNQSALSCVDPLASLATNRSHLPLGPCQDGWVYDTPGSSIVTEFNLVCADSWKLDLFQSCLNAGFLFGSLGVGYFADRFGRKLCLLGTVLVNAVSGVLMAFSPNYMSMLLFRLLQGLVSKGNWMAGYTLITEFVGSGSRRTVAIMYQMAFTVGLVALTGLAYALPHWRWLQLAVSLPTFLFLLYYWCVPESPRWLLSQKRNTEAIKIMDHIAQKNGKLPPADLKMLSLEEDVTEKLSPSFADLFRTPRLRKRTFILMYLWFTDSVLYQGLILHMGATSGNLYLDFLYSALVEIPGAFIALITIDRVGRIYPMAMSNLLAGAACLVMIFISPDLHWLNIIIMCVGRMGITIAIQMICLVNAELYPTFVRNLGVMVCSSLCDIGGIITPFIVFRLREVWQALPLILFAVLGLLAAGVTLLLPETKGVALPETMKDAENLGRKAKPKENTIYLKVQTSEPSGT
# [21] = system: Cav1.2; assay: Inhibition of Cav1.2 (unknown origin) expressed in mammalian cells at 10 uM by automated patch-clamp method; type: toxicity, cell-based, Homo sapiens; conditions: mammalian cells expressing Cav1.2
# Summary of the method: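 Currents of hERG, Nav1.5 or Cav1.2 channels expressed in mammalian cells recorded by automated patch clamp (QPatch 48) at room temperature.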
# [22] = Effect on mitochondrial activity in human HepG2 cells upto 10 uM; type: toxicity, cell-based; conditions: hepg2, 10 µM
# [23] = target: Organic anion transporter 1 (Homo sapiens); assay: Inhibition of OAT1 (unknown origin) transfected in HEK293 cells
# [24] = Stability in simulated gastric fluid for >=13 hrs; type: physicochemical; conditions: simulated gi fluid
# Summary of the method: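 Stability tested in simulated gastric fluid containing pepsin and simulated intestinal fluid containing pancreatin.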
# [25] = Plasma protein binding in mouse at 2 uM incubated for 4 to 24 hrs by equilibrium dialysis method; type: ADME, cell-free; conditions: time 4-24 hrs, read-out: PPB
# Summary of the method: (§5)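 Rapid equilibrium dialysis in mouse, rat, dog, monkey or human plasma for 4 or 24 h at 2 μM.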
# [26] = Plasma protein binding in dog at 2 uM incubated for 4 to 24 hrs by equilibrium dialysis method; type: ADME, cell-free, Canis lupus familiaris; conditions: time 4-24 hrs, read-out: PPB (converted); summary of the method: as §5
# [27] = Prodrug conversion in Beagle dog assessed as formation of N-(3-cyano-4-fluorophenyl)-4-(2-((3-ethynyloxetan-3-yl)amino)-2-oxoacetyl)-1,3,5-trimethyl-1H-pyrrole-2-carboxamide metabolite at 6.3 mg/kg, po measured for 24 hrs; type: ADME, organism-based, Canis lupus familiaris; conditions: in vivo
# Summary of the method: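 Single oral prodrug dose at molar equivalent of 30 mg/kg (rats) or […] of parent in 95% PEG 400/5% copovidone; whole blood collected into 4 volumes 75% MeOH/25% acetonitrile, centrifuged, parent quantified by LC-MS/MS; noncompartmental PK analysis.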
# [28] = Prodrug conversion in high fat diet-fed Beagle dog assessed as formation of N-(3-cyano-4-fluorophenyl)-4-(2-((3-ethynyloxetan-3-yl)amino)-2-oxoacetyl)-1,3,5-trimethyl-1H-pyrrole-2-carboxamide metabolite at 5 mg/kg, po measured for 96 hrs; type: ADME, organism-based, Canis lupus familiaris; conditions: in vivo
smiles,measurement,setting,value
C#CC1(NC(=O)C(=O)c2c(C)c(C(=O)Nc3ccc(F)c(C#N)c3)n(C)c2C)COC1,EC50,[1],0.00198 µM
same,"efflux ratio at 1 h, 1 µM",[2],7.8
same,fraction unbound at 1 µM,[3],0.354
same,fraction unbound at 1 µM,[4],0.211
same,"blood plasma ratio at 1 h, 5 µM",[5],0.73
same,AUC(0-inf),[6],1390 ng·h/mL
same,bioavailability,[7],115%
same,half-life,[8],2.17 h
same,Vd,[9],1.03 L/kg
same,AUC(0-inf),[10],8520 ng·h/mL
same,Cmax,[11],1900 ng/mL
same,AUC(0-inf),[12],24500 ng·h/mL
same,half-life,[13],7.83 h
same,bioavailability,[14],19.6%
same,Activity,[15],inactive
same,Activity,[16],Not_active
same,Activity,[17],Not_active
same,Activity,[18],Active
same,IC50,[19],> 11.8 µM
same,IC50,[20],> 11.8 µM
same,IC50,[21],> 10 µM
same,Activity,[22],Non-toxic
same,IC50,[23],> 11.8 µM
C#CC1(N(COP(=O)([O-])[O-])C(=O)C(=O)c2c(C)c(C(=O)Nc3ccc(F)c(C#N)c3)n(C)c2C)COC1.[Na+].[Na+],Stability,[24],Stable
same,fraction unbound at 2 µM,[25],0.0913
same,fraction unbound at 2 µM,[26],0.179
same,Drug metabolism,[27],metabolite_detected
same,Drug metabolism,[28],metabolite_detected
